SMILES strings stand for the structures. Values after ≈ are worked out from the molar mass of the structure shown. Bounds are passed on as bounds.

What is called MIC is the lowest concentration that inhibits growth of the organism. Low values mean inhibition by little substance, high ones a need for much substance.

In this assay the test system is Mycobacterium tuberculosis. Put plainly: Antimycobacterial activity against isoniazid/rifampicin/ethambutol-resistant Mycobacterium tuberculosis clinical isolate after 4 days by Alamar blue assay. The assay is classed as functional. The following applies: 96 h. The gist of the method: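 Microplate Alamar blue assay against M. tuberculosis H37Rv (sensitive to isoniazid, rifampicin and ethambutol) and a clinical isolate resistant to all three drugs. Compounds were tested at 256, 128, 64, 32, 16, 8, 4, 2 and 1 µg/mL. Isoniazid, rifampicin, ethambutol and ofloxacin controls were run under the same conditions. MIC is given in µg/mL and converted to µM.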
A general note: Alamar Blue is a resazurin reagent that responds to reducing activity.
`C(=C\c1ccccc1)/C1=N[C@@H](Cc2ccccc2)CO1` came in with a minimal inhibitory concentration (MIC) of 30.4 µM (≈ 8.01 µg/mL). In the case of `C(=C\c1cccs1)/C1=N[C@@H](Cc2ccccc2)CO1` it was 7.4 µM (≈ 1.99 µg/mL); in that of `O=C(/C=C/c1ccc(OCc2ccccc2)cc1)N[C@H](CO)Cc1ccccc1`, 41.2 µM (≈ 16 µg/mL).

`COc1ccc(/C=C/C2=N[C@@H](Cc3ccccc3)CO2)cc1` displayed an MIC of 6.8 µM (≈ 1.99 µg/mL). As to `COc1ccc(/C=C/C(=O)N[C@H](CO)Cc2ccccc2)cc1`, the MIC worked out at 51.3 µM (≈ 16 µg/mL). Turning to `O=C(/C=C/c1cccs1)N[C@H](CO)Cc1ccccc1`, the MIC came out at 55.6 µM (≈ 16 µg/mL). For the compound `O=C(/C=C/c1ccccc1)N[C@H](CO)Cc1ccccc1`, the MIC was 56.8 µM (≈ 16 µg/mL).

In the case of `Fc1ccc(/C=C/C2=N[C@@H](Cc3ccccc3)CO2)cc1`, inhibition of growth (MIC) required 56.9 µM (≈ 16 µg/mL).

Regarding `Clc1ccc(/C=C/C2=N[C@@H](Cc3ccccc3)CO2)cc1`, inhibition of growth (MIC) required 26.9 µM (≈ 8.01 µg/mL).

For the compound `C(=C\c1ccc(OCc2ccccc2)cc1)/C1=N[C@@H](Cc2ccccc2)CO1`, the lowest concentration to inhibit growth (MIC) was 21.6 µM (≈ 7.98 µg/mL).

Compound `O=C(/C=C/c1ccc(Cl)cc1)N[C@H](CO)Cc1ccccc1` had an MIC of 50.6 µM (≈ 16 µg/mL). With `O=C(/C=C/c1ccc(F)cc1)N[C@H](CO)Cc1ccccc1` the figure was 53.4 µM (≈ 16 µg/mL); with `CC[C@@H](CO)NCCN[C@@H](CC)CO` [ETHAMBUTOL], over 1250 µM; with `NNC(=O)c1ccncc1` [ISONIAZID], 58.3 µM (≈ 8 µg/mL). With `CC1COc2c(N3CCN(C)CC3)c(F)cc3c(=O)c(C(=O)O)cn1c23` (stereo unspecified) [OFLOXACIN] the figure was 5.5 µM (≈ 1.99 µg/mL); with `CO[C@H]1/C=C/O[C@@]2(C)Oc3c(C)c(O)c4c(O)c(c(/C=N/N5CCN(C)CC5)c(O)c4c3C2=O)NC(=O)/C(C)=C\C=C\[C@H](C)[C@H](O)[C@@H](C)[C@@H](O)[C@@H](C)[C@H](OC(C)=O)[C@@H]1C` [RIFAMPIN], 19.4 µM (≈ 16 µg/mL).

The values above are taken from ChEMBL document CHEMBL4002631, “Synthesis, antimycobacterial and cytotoxic activity of α,β-unsaturated amides and 2,4-disubstituted oxazoline derivatives” (Bioorg Med Chem Lett, 2017).
